Measured values collected from several papers.
Each line is one published result; the experiments were not run side by side.
Observed: cell growth or viability

Compound | cell line | technique | tested at | time | quantity | value
Nc1nc(F)nc2c1ncn2[C@@H]1O[C@H](COP(=O)(O)O)[C@@H](O)[C@@H]1O | LLC-MK2 | – | – | 5 days | CC50 | 60.6 µM
CC(C)C[C@@H](C=O)NC(=O)[C@H](CC(C)C)NC(=O)[C@H](CC(C)C)NC(=O)OCc1ccccc1 | Caco-2 | neutral red | – | 48 h | CC50 | < 0.15 µM
CC=C1[C@H]2C=C(C)C[C@]1(N(C)C)c1ccc(OC)nc1C2 | IMR-90 | MTT | 100 µM | 24 h | cell death | 5.5%
COc1ccc(C[C@H](NC(=O)[C@H](C)NC(=O)CN2CCOCC2)C(=O)N[C@@H](Cc2ccccc2)C(=O)C(=O)Nc2ccccc2)cc1 | Caco-2 | ATP luminescence | – | 48 h | CC50 | 16.2 µM
CC(C)(C)NC(=O)N[C@H](C(=O)N1C[C@H]2[C@@H]([C@H]1C(=O)NC(CC1CCC1)C(=O)C(N)=O)C2(C)C)C(C)(C)C (some centres unmarked) | Caco-2 | neutral red | – | 48 h | CC50 | > 100 µM
CC=C1[C@H]2C=C(C)C[C@]1(N)c1cc(CC)c(=O)[nH]c1C2 | IMR-90 | MTT | 100 µM | 24 h | cell death | 2.2%
Nc1nc(F)nc2c1ncn2[C@@H]1O[C@H](CO)[C@@H](O)[C@@H]1O | LLC-MK2 | – | – | 5 days | CC50 | 54.1 µM
O=c1c(O[C@@H]2O[C@H](CO)[C@@H](O)[C@H](O)[C@H]2O)c(-c2ccc(O)cc2)oc2cc(O)cc(O)c12 | RD | WST-1 | – | – | IC50 | 48.8 µM
